The list is not random: actives were taken first. Their share in the collection is about 3.1%.
ERAP1 inh: inhibitors of human ERAP1 aminopeptidase; Q9NZ08; recombinant ERAP1, Leu-AMC fluorescence, 60 min; inhibition, % at 10.7 µM; actives 0.15% (n = 340,000); AID 652197;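 active = mean replicate inhibition of at least 30%, or all replicates individually reaching that 30% level; inactive = mean below 30% and not every replicate reaching it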
rRNA inh HTS: inhibitors of bacterial rRNA selective over humanized ribosomes | actives 1.6% (n = 350,000) | GFP signal change (wild-type ribosome), % (no concentration beside the values) | E. coli WT GFP vs humanized-ribosome RFP mutants, fluorescence, 24 h; stronger effect = lower value; DMSO median 0, no signal -100;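 active = significant combined selectivity score with lowered wild-type GFP, culture density cut under 30%, mutant RFP and density less affected; inactive = any of these conditions unmet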
SIRT5 inh: blocks human SIRT5 desuccinylation of peptide; inhibition, % at 15 µM; Q9NXA8; Purified SirT5, succinyl-peptide AMC, trypsin-coupled fluorescence; actives 1.1% (n = 330,000); in the data active = inhibition above about 15%
Target sequence (Q9NXA8 whole entry, looked up): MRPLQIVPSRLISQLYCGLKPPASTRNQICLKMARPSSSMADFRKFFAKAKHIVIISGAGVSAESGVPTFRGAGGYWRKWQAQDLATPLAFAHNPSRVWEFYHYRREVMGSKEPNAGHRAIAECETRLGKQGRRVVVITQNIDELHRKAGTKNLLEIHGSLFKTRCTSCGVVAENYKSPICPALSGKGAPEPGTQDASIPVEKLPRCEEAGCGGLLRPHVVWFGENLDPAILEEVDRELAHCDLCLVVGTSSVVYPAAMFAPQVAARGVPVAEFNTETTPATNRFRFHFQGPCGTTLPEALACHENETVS
CFTR F508del cor: CFTR F508del correction in bronchial cells; actives 0.36% (n = 350,000); activity (quench increase), % at 7.58 µM; CFBE cells, YFP halide quenching; stimulated with forskolin plus potentiator P3; % fluorescence drop versus neutral controls; AID 720511;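 active = mean added fluorescence quench of at least 8% versus neutral control, with both replicates also reaching 8%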;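 note: cells transiently co-express mutant CFTR-F508del with the halide-sensitive YFP; corrector assay measuring rescue of mutant channel to the surface after 24 h compound exposure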
S100A4 MyoIIA: inhibitors of human S100A4 binding to myosin IIA peptide. S100A4/TAMRA-MyoIIA peptide fluorescence polarization. AID 652163. P26447. inhibition, % at 10.7 µM. actives 0.14% (n = 360,000);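 active = mean inhibition of at least 70% across replicates, with every replicate also reaching that level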
Target sequence (P26447 whole entry, looked up): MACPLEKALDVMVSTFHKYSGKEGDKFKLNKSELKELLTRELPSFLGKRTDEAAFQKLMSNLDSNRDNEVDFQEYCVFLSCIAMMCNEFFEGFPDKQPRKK
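Material: S100A4 monomer protein | Medium: HEPES pH 7.2 with CaCl2, KCl, NaCl, DTT, Triton | Reagent: Labelled myosin peptide probe, 5 nM | Doses: One dose per compound | Times: 5 min incubation before reading | Benchmarks: Neutral control DMSO, positive control TFP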
Large screens that a line does not name were inactive; ! = repeats disagree.

CCOC(=O)C1C(OC(=O)c2ccccc2)CC2CCC1N2C (stereo not drawn)	none (no result: SIRT5 inh)
COC(=O)C1=C(c2cccc(OCc3ccccc3)c2)C[C@@H]2CC[C@H]1N2C(=O)NCCCOC(C)C	SIRT5 inh 27
CN(Cc1cccc(-c2cccnc2)c1)C(=O)Oc1ccc([N+](=O)[O-])cc1	none (no result: ERAP1 inh)
COc1cccc(N2C(=O)NC(=O)/C(=C/c3ccc4c(c3)Cc3ccccc3-4)C2=O)c1	none
O=C(COC(=O)c1ccc(O)cc1)Nc1ccc(Cl)cc1C(=O)c1ccccc1	rRNA inh HTS -43
COc1ccccc1-n1c(-c2ccccc2Cl)nc2ccccc2c1=O	none
C[N+](C)(C)CC1CCCC(C[N+](C)(C)C)C1=O (stereo not drawn)	ERAP1 inh 75 (no result: SIRT5 inh)
C[C@@H]1CN([C@H](C)CO)C(=O)c2c(c3ccccc3n2C)-c2ccccc2CO[C@H]1CN(C)C(=O)Oc1ccccc1	none
C[C@]12CCC3C(CC[C@H]4[C@@H](O)[C@H](O)CC[C@]34C)C1CCC2=O (stereo partly drawn)	rRNA inh HTS -22 (no result: SIRT5 inh)
CCOC(=O)c1cncn1[C@@H](C)c1ccccc1	CFTR F508del cor 8.9 (no result: rRNA inh HTS)
O=C(O)[C@H]1[C@H](CO)[C@H]2Cn3c(ccc(-c4ccccc4F)c3=O)[C@@H]1N2C(=O)Nc1ccccc1	none (no result: CFTR F508del cor)
NC(Cc1nc2ccccc2[nH]1)c1ccc(Cl)cc1 (stereo not drawn)	rRNA inh HTS -45
N#Cc1c(N2CCNCC2)nc(-c2ccco2)c2c1CCCC2	ERAP1 inh 45
COc1cccc(N2CCN(Cc3ccc(Cl)cc3)CC2)c1	rRNA inh HTS -33
O=C(O)[C@@H]1[C@@H](CO)[C@@H]2Cn3c(ccc(C4=CCCCC4)c3=O)[C@H]1N2CCc1ccccc1	none (no result: ERAP1 inh, SIRT5 inh, CFTR F508del cor, S100A4 MyoIIA)
COc1ccccc1-n1c(Cc2ccccc2)nc2ccccc2c1=O	rRNA inh HTS -22
COc1ccc(CNCC(=O)N2CCC3(CC2)OCCO3)cc1	none
CCOc1ccc(N2C(=O)NC(=O)/C(=C\c3cc(OC)c(OC)cc3[N+](=O)[O-])C2=O)cc1	none (no result: ERAP1 inh, rRNA inh HTS, SIRT5 inh, CFTR F508del cor)
COc1cc2c(c(OC)c1OC)-c1ccc(SC)c(=O)cc1C(NC(C)=O)CC2 (stereo not drawn)	none (no result: SIRT5 inh)
COc1c(O)cc2c(c1OC)-c1ccc(OC)c(=O)cc1C(NC(C)=O)CC2 (stereo not drawn)	CFTR F508del cor 8.2
CCc1ccc2nc(N3CCC(C(=O)N4CCC5(CC4)OCCO5)CC3)sc2c1	SIRT5 inh 30
CCOC(=O)C1=C(NC(=S)NC(=O)c2ccccc2)c2ccccc2CC12CCCC2	SIRT5 inh 35
FC(F)(F)CN1C[C@@H]2N[C@H](C1)C2c1ccc(Br)cc1 (stereo partly drawn)	none (no result: ERAP1 inh, SIRT5 inh, CFTR F508del cor, S100A4 MyoIIA)
C[C@H]1CCCC(=O)CCC/C=C/c2cc(O)cc(O)c2C(=O)O1	none (no result: rRNA inh HTS)
COC(=O)[C@@H]1[C@@H](CO)[C@@H]2Cn3c(ccc(C4=CCCCC4)c3=O)[C@H]1N2Cc1ccccc1OC	none
C[C@]12CCC(=O)C=C1CC[C@@H]1C2CC[C@]2(C)C(=O)CCC12 (stereo partly drawn)	rRNA inh HTS -38
COc1ccc(N2C(=O)NC(=O)/C(=C/c3ccc([N+](=O)[O-])s3)C2=O)cc1	SIRT5 inh 16
CC(C)[N+](C)(CCC(C(N)=O)(c1ccccc1)c1ccccc1)C(C)C	ERAP1 inh 96
OC[C@@H]1Nc2ccc(C#Cc3cccnc3)cc2[C@H]2NCC[C@@H]12	none (no result: ERAP1 inh, SIRT5 inh, CFTR F508del cor, S100A4 MyoIIA)
NNC(=O)c1nc[nH]c1C(=O)Nc1ccc(Cl)cc1C(=O)c1ccccc1	none
O=C(Cc1ccccc1)N1CC2(C1)[C@H](c1ccccc1)[C@@H](CO)N2Cc1cccc(Cl)c1	none
COC(=O)C[C@H]1CC[C@H]2NC[C@H](O)COC[C@@H]2O1	none
COc1ccc(C#Cc2ccc([C@@H]3[C@@H](CO)N4CCCCN(C(=O)Cc5ccncc5)C[C@@H]34)cc2)cc1	none
COc1cccc(N2CCN(Cc3cccc(Cl)c3)CC2)c1	rRNA inh HTS -24
O=C1NC(=O)N(c2ccccc2F)C(=O)/C1=C/c1ccc(Sc2nc3ccccc3[nH]2)o1	SIRT5 inh 23, S100A4 MyoIIA 171 (no result: CFTR F508del cor)
C[C@H]1CCC/C=C/[C@@H]2C[C@H](O)C[C@H]2[C@H](O)/C=C/C(=O)O1	CFTR F508del cor 16! (no result: rRNA inh HTS)
O=C(Cc1cccnc1)N1CCCCN2[C@@H](CO)[C@@H](c3ccc(C#CC4(O)CCCC4)cc3)[C@@H]2C1	S100A4 MyoIIA 98
CCOP(=O)(OCC)C(NC(=O)c1ccccc1)=C(Cl)Cl	none
O=C1NC(=O)N(c2cccc(Cl)c2)C(=O)/C1=C\c1ccc(Sc2nc3ccccc3[nH]2)o1	none
O=C1NC(=S)NC(=O)C1=Cc1cccn1-c1ccc(O)cc1	SIRT5 inh 53
Cc1ncc(C(=O)O)n1C(C)c1ccccc1 (stereo not drawn)	none (no result: SIRT5 inh)
O=C(Cc1cccnc1)N1CCCCN2[C@H](CO)[C@H](c3ccc(C#CC4(O)CCCC4)cc3)[C@@H]2C1	none
FC(F)(F)CN1C[C@@H]2C(c3ccccc3)[C@H](C1)N2CC1CC1 (stereo partly drawn)	none (no result: ERAP1 inh, SIRT5 inh, CFTR F508del cor, S100A4 MyoIIA)
O=C(O)[C@@H]1[C@@H](CO)[C@@H]2Cn3c(ccc(-c4ccncc4)c3=O)[C@H]1N2S(=O)(=O)c1ccccc1F	none (no result: ERAP1 inh, SIRT5 inh, CFTR F508del cor, S100A4 MyoIIA)
COC(=O)C1C(OC(=O)c2ccccc2)CC2CCC1[N+]2(C)C (stereo not drawn)	ERAP1 inh 51 (no result: SIRT5 inh)
COc1ccc(N2C(=O)NC(=O)/C(=C\c3ccc([N+](=O)[O-])s3)C2=O)cc1	SIRT5 inh 20
O=C(COc1ccc(Cl)cc1)N1CCN(Cc2ccccc2)CC1	SIRT5 inh 16
COc1ccccc1N1C(=O)NC(=O)/C(=C/c2ccc([N+](=O)[O-])s2)C1=O	SIRT5 inh 18
COC(=O)[C@H]1[C@H](CO)[C@H]2Cn3c(ccc(/C=C/c4ccccc4)c3=O)[C@@H]1N2CC1CCCC1	none
C=C1C(=O)O[C@@H]2C[C@@H](C)[C@@H]3C=CC(=O)[C@@]3(C)[C@@H](O)[C@H]12	CFTR F508del cor 13
COc1cc(CN2CCN(C(=O)Cc3ccccc3)CC2)cc(OC)c1OC	SIRT5 inh 15
Cc1nc(-c2cccc(CN(C)C(=O)Oc3ccc([N+](=O)[O-])cc3)c2)no1	rRNA inh HTS -19 (no result: ERAP1 inh)
COc1ccc(SCC2CN(C)CCC2c2ccc(F)cc2)cc1 (stereo not drawn)	rRNA inh HTS -33
NC(Cc1ccccc1)c1nc2ccccc2[nH]1 (stereo not drawn)	none
COc1cccc(N2C(=O)NC(=O)/C(=C/c3ccc([N+](=O)[O-])s3)C2=O)c1	SIRT5 inh 15 (no result: ERAP1 inh)
COc1cccc(-c2ccc3n(c2=O)C[C@@H]2[C@@H](CO)[C@H](C(=O)O)[C@H]3N2Cc2ccccc2F)c1	none (no result: ERAP1 inh, SIRT5 inh, CFTR F508del cor, S100A4 MyoIIA)

Source: PubChem
